Broadly, the IC50 is the concentration that inhibits the measured activity by half. In general, GI50 refers to the concentration that inhibits growth by half. The low end stands for more potent growth inhibition, the high end for less potent growth inhibition.

For one assay, the target named is Histone deacetylase 9 (Homo sapiens, UniProt Q9UKV0). The assay can be described thus: Inhibition of HDAC9 (unknown origin).
The test system of the next assay is RPMI-8226. The assay can be described thus: Antiproliferative activity against human RPMI8226 cells after 48 hrs by SRB assay. Type of assay: functional. As to conditions: RPMI-8226, 48 h. Summed up: (§1)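 Cells were exposed to test compounds at the indicated concentrations for 48 h. They were then fixed with 10% trichloroacetic acid, stained 30 min with 0.4% SRB in 1% AcOH, and washed with 1% AcOH. Bound dye was solubilized in 10 mM Tris base and OD read at 510 nm. Lines cultured in RPMI 1640 with 20% FBS and penicillin/streptomycin, 37°C, 5% CO2.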
(The SRB assay estimates cell density from bound dye.)

A further assay deals with NCI-H929. Kind of assay: Antiproliferative activity against human NCI-H929 cells after 48 hrs by SRB assay. Type of assay: functional. As to conditions: NCI-H929, 48 h. Summed up:
as §1

Another assay addresses Histone deacetylase 2 (Homo sapiens, UniProt Q92769). The assay can be described thus: Inhibition of full length recombinant human C-terminal GST-tagged HDAC2 expressed in baculovirus infected insect cells using RHK-K(Ac)-AMC as substrate after 60 mins by fluorescence assay.
The subject of a further assay is U-266. The assay can be described thus: Antiproliferative activity against human U266 cells after 48 hrs by SRB assay. As to conditions: U-266, 48 h. It counts as functional. Summed up: as §1
The target in another assay is T1, Histone deacetylase 8 (Homo sapiens, UniProt Q9BY41).
T1 sequence (Q9BY41 whole entry): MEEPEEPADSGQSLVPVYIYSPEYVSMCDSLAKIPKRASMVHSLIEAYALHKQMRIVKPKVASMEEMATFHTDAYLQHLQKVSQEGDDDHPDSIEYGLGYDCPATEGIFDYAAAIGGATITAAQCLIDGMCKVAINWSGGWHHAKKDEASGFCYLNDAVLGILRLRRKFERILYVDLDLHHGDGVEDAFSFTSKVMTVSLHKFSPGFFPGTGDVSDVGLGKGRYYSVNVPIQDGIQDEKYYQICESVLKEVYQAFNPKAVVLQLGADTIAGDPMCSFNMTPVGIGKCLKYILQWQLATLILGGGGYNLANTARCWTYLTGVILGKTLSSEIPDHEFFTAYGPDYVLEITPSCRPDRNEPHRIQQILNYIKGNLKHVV
The assay can be described thus: Inhibition of recombinant human C-terminal His-tagged/N-terminal Strep2-tagged HDAC8 (1 to 377 residues) expressed in insect cells using RHK-K(Ac)-AMC as substrate after 60 mins by fluorescence assay.

The target in assay [1] is Histone deacetylase 3/Nuclear receptor corepressor 2 (HDAC3/NCoR2) (Homo sapiens, UniProt O15379). Kind of assay: Inhibition of full length recombinant human C-terminal His-tagged HDAC3/N-terminal GST-tagged NCOR2 (395 to 489 residues) expressed in insect cells using RHK-K(Ac)-AMC as substrate after 60 mins by fluorescence assay.
Chain of Histone deacetylase 3/Nuclear receptor corepressor 2 (HDAC3/NCoR2) (O15379 whole entry, the tested form may be a part): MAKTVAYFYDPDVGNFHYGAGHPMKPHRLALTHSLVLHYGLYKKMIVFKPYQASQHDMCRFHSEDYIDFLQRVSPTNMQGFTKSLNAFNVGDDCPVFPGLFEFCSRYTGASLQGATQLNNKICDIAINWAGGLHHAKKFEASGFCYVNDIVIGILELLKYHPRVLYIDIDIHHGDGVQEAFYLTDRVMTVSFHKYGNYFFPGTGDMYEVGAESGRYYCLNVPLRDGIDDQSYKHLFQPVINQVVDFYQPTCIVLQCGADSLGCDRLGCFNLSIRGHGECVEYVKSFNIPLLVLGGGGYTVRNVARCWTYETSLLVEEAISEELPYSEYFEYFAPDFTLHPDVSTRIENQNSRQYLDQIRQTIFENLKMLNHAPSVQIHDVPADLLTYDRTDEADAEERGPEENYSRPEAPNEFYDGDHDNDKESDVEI
Chain of Histone deacetylase 3/Nuclear receptor corepressor 2 (HDAC3/NCoR2) (Q9Y618 whole entry, further chain, the tested form may be a part): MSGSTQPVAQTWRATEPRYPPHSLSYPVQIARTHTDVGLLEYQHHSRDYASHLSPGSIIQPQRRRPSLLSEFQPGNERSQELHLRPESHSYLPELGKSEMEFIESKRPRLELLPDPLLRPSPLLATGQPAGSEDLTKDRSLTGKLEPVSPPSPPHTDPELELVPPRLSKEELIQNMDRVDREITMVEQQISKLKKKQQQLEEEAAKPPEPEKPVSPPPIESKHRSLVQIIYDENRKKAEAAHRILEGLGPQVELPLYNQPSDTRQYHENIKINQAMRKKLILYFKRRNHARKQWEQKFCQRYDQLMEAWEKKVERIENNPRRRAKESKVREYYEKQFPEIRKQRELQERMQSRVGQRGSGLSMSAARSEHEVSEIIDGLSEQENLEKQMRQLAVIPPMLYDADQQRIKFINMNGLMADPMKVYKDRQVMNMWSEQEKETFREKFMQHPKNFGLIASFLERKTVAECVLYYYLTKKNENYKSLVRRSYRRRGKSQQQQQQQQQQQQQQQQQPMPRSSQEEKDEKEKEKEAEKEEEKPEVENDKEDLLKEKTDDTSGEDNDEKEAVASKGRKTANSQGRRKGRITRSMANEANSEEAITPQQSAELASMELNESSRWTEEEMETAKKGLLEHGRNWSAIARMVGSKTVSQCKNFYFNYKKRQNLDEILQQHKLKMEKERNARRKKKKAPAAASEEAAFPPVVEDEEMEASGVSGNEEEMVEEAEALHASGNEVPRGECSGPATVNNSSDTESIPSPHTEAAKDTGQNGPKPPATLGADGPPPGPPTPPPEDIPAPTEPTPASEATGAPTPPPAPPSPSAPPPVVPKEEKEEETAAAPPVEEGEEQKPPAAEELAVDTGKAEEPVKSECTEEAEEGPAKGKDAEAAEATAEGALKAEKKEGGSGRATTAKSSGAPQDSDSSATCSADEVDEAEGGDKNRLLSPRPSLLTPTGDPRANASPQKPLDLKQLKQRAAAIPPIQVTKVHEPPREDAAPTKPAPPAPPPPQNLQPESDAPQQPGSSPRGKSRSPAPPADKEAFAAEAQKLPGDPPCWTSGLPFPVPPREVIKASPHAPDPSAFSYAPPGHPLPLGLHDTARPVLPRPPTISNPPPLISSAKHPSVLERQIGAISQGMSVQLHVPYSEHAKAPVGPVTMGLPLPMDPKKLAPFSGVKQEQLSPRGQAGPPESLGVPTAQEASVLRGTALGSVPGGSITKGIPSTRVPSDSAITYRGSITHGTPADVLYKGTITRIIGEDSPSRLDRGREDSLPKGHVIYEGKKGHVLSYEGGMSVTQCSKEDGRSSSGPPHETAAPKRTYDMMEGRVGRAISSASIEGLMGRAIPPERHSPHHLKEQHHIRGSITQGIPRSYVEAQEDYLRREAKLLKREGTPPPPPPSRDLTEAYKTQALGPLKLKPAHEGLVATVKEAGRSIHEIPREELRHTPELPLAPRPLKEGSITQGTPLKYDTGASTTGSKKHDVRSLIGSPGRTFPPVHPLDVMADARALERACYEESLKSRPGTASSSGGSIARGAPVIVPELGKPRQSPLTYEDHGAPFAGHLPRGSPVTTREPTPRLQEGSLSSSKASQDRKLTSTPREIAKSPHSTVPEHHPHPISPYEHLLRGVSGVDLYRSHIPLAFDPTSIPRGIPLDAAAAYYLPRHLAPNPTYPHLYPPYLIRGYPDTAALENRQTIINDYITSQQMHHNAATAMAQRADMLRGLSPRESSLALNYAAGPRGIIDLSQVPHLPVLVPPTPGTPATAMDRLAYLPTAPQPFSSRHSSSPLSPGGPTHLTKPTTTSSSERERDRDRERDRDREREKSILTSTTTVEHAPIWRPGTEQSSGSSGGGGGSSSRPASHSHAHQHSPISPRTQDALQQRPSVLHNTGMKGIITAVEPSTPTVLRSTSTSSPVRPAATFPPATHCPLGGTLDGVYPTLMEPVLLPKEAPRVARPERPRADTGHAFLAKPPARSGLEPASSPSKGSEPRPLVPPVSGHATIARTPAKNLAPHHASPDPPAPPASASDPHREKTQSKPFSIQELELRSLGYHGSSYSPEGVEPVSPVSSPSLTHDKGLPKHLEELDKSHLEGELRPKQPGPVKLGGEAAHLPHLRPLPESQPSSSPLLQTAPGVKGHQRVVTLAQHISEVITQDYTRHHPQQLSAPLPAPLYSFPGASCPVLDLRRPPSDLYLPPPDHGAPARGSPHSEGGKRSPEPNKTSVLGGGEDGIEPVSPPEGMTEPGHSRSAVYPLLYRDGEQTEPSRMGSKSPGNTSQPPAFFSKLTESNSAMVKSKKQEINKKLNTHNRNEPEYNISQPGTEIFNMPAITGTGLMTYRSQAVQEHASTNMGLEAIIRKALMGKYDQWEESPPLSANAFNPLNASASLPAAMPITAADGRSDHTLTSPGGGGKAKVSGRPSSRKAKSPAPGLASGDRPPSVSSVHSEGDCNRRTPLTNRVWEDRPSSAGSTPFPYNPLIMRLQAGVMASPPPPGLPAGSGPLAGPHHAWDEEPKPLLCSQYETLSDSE
Assay [2] deals with T2, Protein deacetylase HDAC6 (Homo sapiens) (UniProt Q9UBN7).
T2 sequence (whole entry): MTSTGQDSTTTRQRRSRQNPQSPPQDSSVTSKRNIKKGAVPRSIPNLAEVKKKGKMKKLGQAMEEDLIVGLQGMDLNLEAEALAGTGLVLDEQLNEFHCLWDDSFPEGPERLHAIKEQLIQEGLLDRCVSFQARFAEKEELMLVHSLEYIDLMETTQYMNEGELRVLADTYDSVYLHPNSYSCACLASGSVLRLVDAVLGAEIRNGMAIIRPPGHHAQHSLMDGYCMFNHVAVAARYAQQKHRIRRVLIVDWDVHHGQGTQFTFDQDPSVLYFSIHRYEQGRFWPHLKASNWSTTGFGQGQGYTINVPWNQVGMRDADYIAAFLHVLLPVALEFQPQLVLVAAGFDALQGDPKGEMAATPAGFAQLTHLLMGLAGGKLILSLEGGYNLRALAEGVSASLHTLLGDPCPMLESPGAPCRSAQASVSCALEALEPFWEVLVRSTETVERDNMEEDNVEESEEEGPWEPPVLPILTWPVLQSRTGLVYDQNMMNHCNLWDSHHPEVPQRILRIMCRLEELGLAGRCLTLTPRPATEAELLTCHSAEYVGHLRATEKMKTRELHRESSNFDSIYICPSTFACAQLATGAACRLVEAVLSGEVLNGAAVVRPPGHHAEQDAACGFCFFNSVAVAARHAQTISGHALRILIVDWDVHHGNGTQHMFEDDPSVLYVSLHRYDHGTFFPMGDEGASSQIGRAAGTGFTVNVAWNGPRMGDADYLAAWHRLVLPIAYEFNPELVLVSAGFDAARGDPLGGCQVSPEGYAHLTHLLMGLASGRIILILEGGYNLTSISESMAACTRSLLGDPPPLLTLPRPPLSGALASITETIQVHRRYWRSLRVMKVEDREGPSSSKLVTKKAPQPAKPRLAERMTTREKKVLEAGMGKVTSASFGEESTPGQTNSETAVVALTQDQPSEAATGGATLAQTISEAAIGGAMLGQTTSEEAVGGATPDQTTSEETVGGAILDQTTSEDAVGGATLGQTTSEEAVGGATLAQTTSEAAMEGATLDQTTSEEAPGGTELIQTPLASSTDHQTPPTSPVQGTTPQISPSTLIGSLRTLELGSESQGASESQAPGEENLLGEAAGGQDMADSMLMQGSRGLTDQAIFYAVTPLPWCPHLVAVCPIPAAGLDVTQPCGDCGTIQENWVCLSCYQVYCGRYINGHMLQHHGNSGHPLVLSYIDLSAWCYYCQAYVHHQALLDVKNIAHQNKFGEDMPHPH
Kind of assay: Inhibition of HDAC6 in human U266 cells assessed as increase in acetylated tubulin level by immunoblot analysis relative to control. Type of assay: cell-based. Put shortly: (§2)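 Multiple myeloma cells harvested in Tris-HCl lysis buffer (pH 7.4) with protease and phosphatase inhibitors, then centrifuged 17,000 g for 30 min at 4 °C. Lysates immunoblotted with specific antibodies for acetylated α-tubulin. Signal detected by ECL on film.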

For assay [3], the target named is T2, Protein deacetylase HDAC6 (Homo sapiens). Kind of assay: Inhibition of HDAC6 in human NCI-H929 cells assessed as increase in acetylated tubulin level by immunoblot analysis relative to control. Type of assay: cell-based. Put shortly: as §2
A general note: A western blot detects proteins with antibodies after separation by electrophoresis.

Another assay concerns the target T3, Histone deacetylase 11 (Homo sapiens, UniProt Q96DB2).
T3 sequence (Q96DB2 whole entry): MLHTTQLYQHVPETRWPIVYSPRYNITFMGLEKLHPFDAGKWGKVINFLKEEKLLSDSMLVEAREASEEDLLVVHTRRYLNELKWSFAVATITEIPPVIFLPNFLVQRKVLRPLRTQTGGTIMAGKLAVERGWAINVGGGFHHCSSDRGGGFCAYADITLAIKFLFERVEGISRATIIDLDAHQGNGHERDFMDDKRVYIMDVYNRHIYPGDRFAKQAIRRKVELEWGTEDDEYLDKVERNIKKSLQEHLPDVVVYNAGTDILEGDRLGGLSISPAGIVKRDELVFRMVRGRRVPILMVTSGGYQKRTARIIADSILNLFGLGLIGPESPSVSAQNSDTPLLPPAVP
Kind of assay: Inhibition of recombinant human N-terminal Strep2-tagged HDAC11 (1 to 347 residues) expressed in baculovirus infected insect cells using Boc-Lys(TFA)-AMC as substrate after 60 mins by fluorescence assay.

In assay [4] the target is T4, Protein deacetylase HDAC6 (Homo sapiens, UniProt Q9UBN7).
T4 sequence (Q9UBN7 whole entry): T2 sequence (whole entry)
The assay can be described thus: Inhibition of full length recombinant human N-terminal GST-tagged HDAC6 expressed in baculovirus infected insect cells using RHK-K(Ac)-AMC as substrate after 90 mins by fluorescence assay.

Chain of Histone deacetylase 2 (Q92769 whole entry): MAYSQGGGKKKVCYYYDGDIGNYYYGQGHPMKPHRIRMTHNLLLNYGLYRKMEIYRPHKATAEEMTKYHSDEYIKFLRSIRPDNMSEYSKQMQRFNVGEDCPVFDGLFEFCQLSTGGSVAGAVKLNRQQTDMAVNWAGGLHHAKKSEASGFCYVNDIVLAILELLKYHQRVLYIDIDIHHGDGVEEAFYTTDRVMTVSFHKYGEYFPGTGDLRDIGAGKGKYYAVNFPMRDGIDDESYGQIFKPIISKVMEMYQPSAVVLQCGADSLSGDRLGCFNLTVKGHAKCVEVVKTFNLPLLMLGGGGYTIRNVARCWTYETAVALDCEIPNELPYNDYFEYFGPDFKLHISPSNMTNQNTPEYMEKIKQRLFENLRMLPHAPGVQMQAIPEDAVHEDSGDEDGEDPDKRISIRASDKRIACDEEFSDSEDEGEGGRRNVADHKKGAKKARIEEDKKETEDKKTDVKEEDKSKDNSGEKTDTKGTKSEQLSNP
Chain of Histone deacetylase 9 (Q9UKV0 whole entry): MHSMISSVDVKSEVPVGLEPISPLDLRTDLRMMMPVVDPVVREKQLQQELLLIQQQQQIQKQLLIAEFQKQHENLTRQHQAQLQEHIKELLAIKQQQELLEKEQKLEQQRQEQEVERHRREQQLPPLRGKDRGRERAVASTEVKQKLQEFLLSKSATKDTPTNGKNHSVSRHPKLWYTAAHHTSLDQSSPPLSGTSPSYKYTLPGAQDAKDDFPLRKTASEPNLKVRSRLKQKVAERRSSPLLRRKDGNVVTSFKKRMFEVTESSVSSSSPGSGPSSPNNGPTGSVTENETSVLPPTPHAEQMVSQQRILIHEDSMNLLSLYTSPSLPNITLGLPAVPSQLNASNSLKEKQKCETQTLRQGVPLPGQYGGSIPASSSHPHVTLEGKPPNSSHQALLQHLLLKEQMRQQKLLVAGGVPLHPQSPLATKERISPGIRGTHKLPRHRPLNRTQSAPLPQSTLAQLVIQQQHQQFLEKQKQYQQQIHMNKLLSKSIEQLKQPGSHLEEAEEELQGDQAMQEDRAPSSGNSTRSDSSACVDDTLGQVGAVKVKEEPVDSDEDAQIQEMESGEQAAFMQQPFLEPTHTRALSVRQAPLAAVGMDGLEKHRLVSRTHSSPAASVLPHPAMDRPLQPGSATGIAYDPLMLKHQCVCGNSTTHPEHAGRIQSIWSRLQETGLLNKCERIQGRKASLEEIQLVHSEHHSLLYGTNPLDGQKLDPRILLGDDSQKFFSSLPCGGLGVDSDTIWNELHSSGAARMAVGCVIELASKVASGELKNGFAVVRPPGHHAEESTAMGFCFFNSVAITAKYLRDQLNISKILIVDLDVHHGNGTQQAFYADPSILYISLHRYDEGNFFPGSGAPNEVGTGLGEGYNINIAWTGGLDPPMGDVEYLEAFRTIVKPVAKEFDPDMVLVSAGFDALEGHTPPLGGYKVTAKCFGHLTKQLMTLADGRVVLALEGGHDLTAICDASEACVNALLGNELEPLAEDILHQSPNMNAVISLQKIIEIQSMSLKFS

Regarding `O=C(NO)c1ccc(CNc2cccc3ncccc23)cc1`, the IC50 against Histone deacetylase 9 is 1.92 µM; on Histone deacetylase 2, 8.61 µM; on Histone deacetylase 8 it was 0.636 µM; in assay [1] it was 5.48 µM; at Histone deacetylase 11 it was 1 µM; in assay [4], 0.000795 µM. The GI50 in the assay with RPMI-8226 was 11 µM; in the assay on NCI-H929, 6.2 µM; in the assay on U-266 it was 28.4 µM. The inhibition entry in [2] and in [3] was “Dose-dependent effect” throughout.
On to `O=C(NO)c1ccc(CNc2cccc3cccnc23)cc1`, for which the IC50 worked out at 1.53 µM on Histone deacetylase 9; 12.5 µM on Histone deacetylase 2; 1.19 µM on Histone deacetylase 8; 7.75 µM in assay [1]; 0.376 µM on Histone deacetylase 11; 0.000291 µM in [4]. The GI50 was found to be 7.49 µM with RPMI-8226, 9.14 µM in the assay on NCI-H929 and 40.6 µM with U-266. For the same compound, the inhibition entry in assay [2] and in assay [3] was “Dose-dependent effect” each time.

The values are drawn from ChEMBL document CHEMBL4024792, “(N-Hydroxycarbonylbenylamino)quinolines as Selective Histone Deacetylase 6 Inhibitors Suppress Growth of Multiple Myeloma in Vitro and in Vivo” (J Med Chem, 2018).
